What was measured:
[1] = Cytotoxicity against mouse L5178Y cells by MTT assay; format: functional, cell-based
In short: (§1)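 MTT assay on mouse lymphoma L5178Y and human ovarian cancer A2780 cells, as in the earlier reports the paper cites. Positive controls were kahalalide F for L5178Y and cisplatin for A2780. Negative control was medium with 0.1% DMSO. Results are given as IC50 in μM.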

[2] = Cytotoxicity against human A2780 cells by MTT assay; format: functional, cell-based; in short: as §1

Structure (SMILES)	IC50 [1] [µM]	IC50 [2] [µM]
C[C@H]1CCC/C=C/[C@H](O)/C=C\[C@H](O)/C=C/C(=O)O1	21	> 50
C[C@H]1CCC[C@@H](O)/C=C/C=C\[C@@H](O)/C=C/C(=O)O1	3.9	12
C[C@H]1CCC/C=C\[C@H](O)[C@H]2O[C@H]2[C@H](O)/C=C/C(=O)O1	> 50	> 50
C[C@H]1CCCCC[C@H](O)CC[C@H](O)/C=C/C(=O)O1	39	> 50
C[C@H]1CCC[C@@H](O)/C=C/C=C\[C@H](O)/C=C/C(=O)O1	3.4	1.2
CO[C@H]1/C=C\CCC[C@H](C)OC(=O)/C=C/[C@@H](O)/C=C\1	0.7	28
C[C@H]1CCC/C=C\[C@H](O)/C=C\[C@H](O)/C=C/C(=O)O1	21	43
CO[C@H]1/C=C/C=C\C(=O)CCC(=O)O[C@@H](C)CCC1	11	> 50
C[C@H]1CCC/C=C/[C@H](O)[C@H]2O[C@H]2[C@H](O)/C=C/C(=O)O1	> 50	> 50
C[C@H]1CCC[C@@H](O)/C=C/C=C\C(=O)CCC(=O)O1	> 50	36
C/C=C1\NC(=O)[C@H](Cc2ccccc2)NC(=O)[C@H](C(C)C)NC(=O)[C@@H]([C@@H](C)CC)NC(=O)[C@@H](NC(=O)[C@H](NC(=O)[C@H](CCCN)NC(=O)[C@H]2CCCN2C(=O)[C@@H](NC(=O)[C@H](NC(=O)[C@@H](NC(=O)[C@@H](NC(=O)CCCC(C)C)C(C)C)[C@@H](C)O)C(C)C)C(C)C)[C@@H](C)CC)[C@@H](C)OC(=O)[C@H](C(C)C)NC1=O	4.3	
CO[C@H]1/C=C\CCC[C@H](C)OC(=O)CCC(=O)/C=C\1	5.6	> 50

From ChEMBL document CHEMBL3867447, “Cytotoxic 14-Membered Macrolides from a Mangrove-Derived Endophytic Fungus, Pestalotiopsis microspora” (J Nat Prod, 2016)
